# Results as given in PMC8463279 (Acta Pharmaceutica Sinica. B, 2021).
# Where two headings read alike, the source gives them in different places.
# How the values were obtained:
# [1] = tested on: 3D7 strain of P. falciparum; assay: Parasites growth inhibition assay; assay type: cell-based; conditions: Plasmodium falciparum
# Outline: (§1)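 P. falciparum grown in type O human red cells in RPMI 1640 with Albumax I, hypoxanthine, bicarbonate, 15 mmol/L HEPES and gentamycin, under 5% O₂/5% CO₂/90% N₂. Synchronised with alanine/HEPES or 5% sorbitol. Mid-ring parasites (0.5% parasitemia, 2% hematocrit) exposed to serially diluted test compound in triplicate for 72 h at 37 °C.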
# [2] = Cytotoxicity assay; assay type: cell-based, Human; conditions: human, HepG2 cells
# Outline: (§2)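 HepG2 cells in DMEM with 10% FBS and penicillin-streptomycin, seeded at 6,000/well and attached overnight at 37 °C, 5% CO₂. Test compound in DMSO diluted into medium and added; 24 h incubation. CCK-8 added for 2–4 h, then absorbance read at 450 nm. CC50 (reported as EC50) from nonlinear logistic regression. SI is CC50 over 3D7 EC50.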
# [3] = Measurement of solubility; assay type: physicochemical; conditions: thermodynamic from solid
# Outline: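 Solid added to solvent to supersaturation and shaken 24 h at room temperature, then centrifuged and filtered. Aqueous supernatants were quantified by reversed-phase HPLC against a standard curve prepared in methanol. For organic solvents, the dissolved solid was weighed after removing solvent under reduced pressure.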
# [4] = target: T1, wildtype yeast bc1 complex (Saccharomyces cerevisiae, UniProt P00163); conditions: at 1 μmol/L; cited from earlier work
# [5] = target: T2, PF12 bc1 complex (PF11 changes plus Y279S) (Saccharomyces cerevisiae, UniProt P00163, C133V/C134L/F296L/H141Y/I299L/L275F/M295V/R283K/V135P/Y136W/Y279S); conditions: cited from earlier work
# [6] = tested on: P. falciparum strain 803; assay: Parasites growth inhibition assay, strain 803; assay type: cell-based; conditions: Plasmodium falciparum
# Outline: as §1
# [7] = tested on: P. falciparum strain Fab9; assay: Parasites growth inhibition assay, strain Fab9; assay type: cell-based; conditions: Plasmodium falciparum
# Outline: as §1
# [8] = tested on: P. falciparum strain C2A; assay: Parasites growth inhibition assay, strain C2A; assay type: cell-based; conditions: Plasmodium falciparum
# Outline: as §1
# [9] = tested on: P. falciparum strain GB4; assay: Parasites growth inhibition assay, strain GB4; assay type: cell-based; conditions: Plasmodium falciparum
# Outline: as §1
# [10] = tested on: P. falciparum strain CP286; assay: Parasites growth inhibition assay, strain CP286; assay type: cell-based; conditions: Plasmodium falciparum
# Outline: as §1
# [11] = tested on: P. falciparum strain PC26; assay: Parasites growth inhibition assay, strain PC26; assay type: cell-based; conditions: Plasmodium falciparum
# Outline: as §1
# [12] = tested on: P. falciparum strain Dd2; assay: Parasites growth inhibition assay, strain Dd2; assay type: cell-based; conditions: Plasmodium falciparum
# Outline: as §1
# [13] = tested on: wildtype (WT) D10 parasites; assay: Parasites growth inhibition assay, wildtype D10 strain; assay type: cell-based; conditions: Plasmodium falciparum
# Outline: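 Wildtype D10 or yDHOD-transgenic D10 parasites were challenged with test compound with or without 50 nmol/L proguanil. Growth inhibition used SYBR Green I: mid-ring cultures at 0.5% parasitemia and 2% hematocrit, in triplicate, for 72 h at 37 °C under 5% O₂/5% CO₂. Plates were freeze-thawed and lysed with SYBR Green I buffer, and fluorescence read at 485/538 nm. EC50 by nonlinear regression.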
# [14] = tested on: HepG2 cells; assay: Cytotoxicity assay; assay type: cell-based, Human; conditions: CC50 / EC50 on 3D7
# Outline: as §2
# [15] = tested on: Plasmodium yoelii-infected mouse models; assay: In vivo efficacy study on P. yoelii-infected mice; conditions: once a day for 4 days
# Outline: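 Female BALB/c mice (25 g, 6–8 weeks), specific pathogen-free, five per group. Infected intraperitoneally with about 1×10⁶ P. yoelii-infected red cells on Day 0, then randomised. Test compound in aqueous 5% DMSO / 18% PEGylated castor oil given intraperitoneally once daily for 4 days from Day 1. Chloroquine and DMSO groups included. Parasitemia by Giemsa-stained smear microscopy; survival followed, with CO₂ euthanasia at distress. Mean ± SD, n = 5.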
# [16] = target: T3, PfNDH2 (Plasmodium falciparum, UniProt Q8I302); assay: Enzymatic activity assay of PfNDH2; assay type: biochemical, P. falciparum
# T3 sequence (Q8I302 1-533): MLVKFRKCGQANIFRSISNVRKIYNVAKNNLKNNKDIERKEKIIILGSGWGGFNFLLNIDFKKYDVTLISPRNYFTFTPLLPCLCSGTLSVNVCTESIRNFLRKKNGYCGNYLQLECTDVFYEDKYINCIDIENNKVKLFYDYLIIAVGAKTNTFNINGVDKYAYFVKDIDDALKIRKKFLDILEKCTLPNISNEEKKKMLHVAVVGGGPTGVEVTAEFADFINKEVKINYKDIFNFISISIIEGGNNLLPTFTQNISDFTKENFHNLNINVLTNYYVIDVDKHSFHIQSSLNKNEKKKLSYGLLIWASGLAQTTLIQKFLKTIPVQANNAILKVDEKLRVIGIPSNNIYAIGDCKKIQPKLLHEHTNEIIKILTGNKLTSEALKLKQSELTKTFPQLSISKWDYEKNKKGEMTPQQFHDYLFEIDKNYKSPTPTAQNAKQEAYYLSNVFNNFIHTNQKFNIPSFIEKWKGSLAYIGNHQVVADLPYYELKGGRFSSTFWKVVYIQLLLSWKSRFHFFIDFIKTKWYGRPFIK
# Outline: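 Reaction started with enzyme; NADH decrease followed continuously at 340 nm (ε 6220 L/(mol·cm)); IC50 by nonlinear regression. Kinetics varied UQ₁ (5–100 µmol/L) or NADH (10–600 µmol/L) at several inhibitor concentrations; Lineweaver–Burk analysis.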
# [17] = target: T4, Pfbc1 (Plasmodium falciparum, UniProt Q02768); assay: Decylubiquinol-cytochrome c reductase activity of Pfbc1; assay type: biochemical, P. falciparum
# T4 sequence (Q02768 1-376): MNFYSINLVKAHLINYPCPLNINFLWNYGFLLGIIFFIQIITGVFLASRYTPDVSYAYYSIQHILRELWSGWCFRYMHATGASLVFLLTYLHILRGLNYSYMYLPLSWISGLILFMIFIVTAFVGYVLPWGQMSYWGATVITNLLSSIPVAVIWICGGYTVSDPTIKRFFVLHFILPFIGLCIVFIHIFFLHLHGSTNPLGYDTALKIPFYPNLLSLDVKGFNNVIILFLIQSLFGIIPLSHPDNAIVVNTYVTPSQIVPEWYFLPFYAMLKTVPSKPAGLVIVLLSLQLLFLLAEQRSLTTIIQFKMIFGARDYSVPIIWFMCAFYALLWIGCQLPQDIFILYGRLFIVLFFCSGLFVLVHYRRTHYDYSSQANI
# [18] = target: T1, wildtype yeast bc1 complex; assay: Decylubiquinol-cytochrome c reductase activity, wildtype yeast bc1; assay type: biochemical; conditions: at 10 μmol/L, data not shown
# Outline: (§3)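 Yeast cytochrome b mutants carry P. falciparum-like substitutions and are otherwise isogenic. Mitochondria from mid-log YPGal cultures were made via zymolyase protoplasts, osmotic shock and differential centrifugation; bc1 content came from dithionite-reduced spectra. Assay at room temperature: 20 µmol/L cytochrome c in 10 mmol/L potassium phosphate pH 7, 0.01% lauryl-maltoside, 1 mmol/L KCN. bc1 was 6 nmol/L (wildtype) or 20 nmol/L (mutants), started with 40 µmol/L decylubiquinol.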
# [19] = target: PFQi4 bc1 complex with P. falciparum-like modifications in the Qi-site (Saccharomyces cerevisiae, UniProt P00163, A191L/F225L/I17L/I195F/I226L/L198I/L40F/M221F/Q22C/S20Y/S34F/V41F/Y16H); assay: Decylubiquinol-cytochrome c reductase activity, yeast bc1 mutant PFQi4; assay type: biochemical
# Outline: as §3
# [20] = target: PF11 bc1 complex with P. falciparum-like modifications in the Qo-site (Saccharomyces cerevisiae, UniProt P00163, C133V/C134L/F296L/H141Y/I299L/L275F/M295V/R283K/V135P/Y136W); assay: Decylubiquinol-cytochrome c reductase activity, yeast bc1 mutant PF11; assay type: biochemical
# Outline: as §3
# [21] = target: T2, PF12 bc1 complex (PF11 changes plus Y279S); assay: Decylubiquinol-cytochrome c reductase activity, yeast bc1 mutant PF12; assay type: biochemical
# [22] = tested on: various P. falciparum strains; assay: Parasites growth inhibition on the panel of various P. falciparum strains; assay type: cell-based, Plasmodium falciparum; conditions: all strains of Table 2
# Outline: as §1
# [23] = 0.01 mol/L HCl, pH 2, simulated gastric fluid
# [24] = dichloromethane, organic solvent or mixture
# [25] = methanol, organic solvent or mixture
Structure (SMILES),EC50 [1] [nM],CC50 at 24 h [2] [nM],"solubility at 24 h [3, 23] [mM]","solubility at 24 h [3, 24] [mM]","solubility at 24 h [3, 25] [mM]",solubility at 24 h ([3]; water) [mM],EC50 [6] [nM],EC50 [7] [nM],EC50 [8] [nM],EC50 [9] [nM],EC50 [10] [nM],EC50 [11] [nM],EC50 [12] [nM],EC50 [13] [nM],SI (selectivity index) [14],further results
"O=C1C(O)=C([C@H]2CC[C@H](c3ccc(Cl)cc3)CC2)C(=O)c2ccccc21 [Atovaquone, atovaquone, reference compound]",0.45,> 10000,0.0006,29,29,0.0007,,,,,,,,,,Inhibition of wildtype yeast bc1 complex [4]: fully inhibited; Increase of mid-point inhibitory concentration PF12 compared to PF11 [5]: > 100 fold
Cc1c(-c2ccc(Cc3ccc(OC(F)(F)F)cc3)c(CN(C)C)c2)[nH]c2cccc(F)c2c1=O [Compound 24],2.09,> 10000,0.496,19,110,0.04,9.3,6.01,1.44,1.02,4.56,3.17,2.05,3.23,>4785,
Cc1c(-c2ccc(Cc3ccc(OC(F)(F)F)cc3)c(CN3CCCC3)c2)[nH]c2cccc(F)c2c1=O [Compound 25],2.89,> 10000,0.45,30,37,0.0163,9.81,5.33,7.01,1.41,4.81,3.3,2.18,2.32,>3460,
CCCCCN(C)Cc1cc(-c2[nH]c3cccc(F)c3c(=O)c2C)ccc1Cc1ccc(OC(F)(F)F)cc1 [Compound 30],0.61,> 10000,0.337,370,34,0.0064,,,,,,,,,">16,393",
CCCCCCCN(C)Cc1cc(-c2[nH]c3cccc(F)c3c(=O)c2C)ccc1Cc1ccc(OC(F)(F)F)cc1 [Compound 31],0.3,> 10000,0.0194,420,32,0.002,,,,,,,,,">33,333",
CCCN(C)Cc1cc(-c2[nH]c3cccc(F)c3c(=O)c2C)ccc1Cc1ccc(OC(F)(F)F)cc1 [RYL-581],0.056,> 10000,0.428,64,37,0.0136,0.96,0.27,0.29,0.23,,0.31,0.44,0.7,">178,571","Day by which parasites were completely cleared ([15]; 3 mg/kg/d intraperitoneal): ≤ 22 days; Final survival rate ([15]; 3 mg/kg/d intraperitoneal, 5 mice): 80%; Day by which all mice were cured ([15]; 10 mg/kg/d intraperitoneal): ≤ 16 days; Survival rate ([15]; 10 mg/kg/d intraperitoneal, 5 mice): 100%; Potency on PfNDH2 decreased as compared to RYL-552 [16]: 11 fold; IC50 ([16]; IC50 PfNDH2, 200 μmol/L NADH, 100 μmol/L UQ1): 42.2 nM; Type of inhibition of PfNDH2 (Lineweaver–Burk) ([16]; substrates Q (UQ1) and NADH varied): non-competitive; IC50 [17]: 0.51 nM; Inhibition of wildtype yeast bc1 complex [18]: only slight inhibition; IC50 [19]: ~10000 nM; Resistance of PFQi4 bc1 complex compared to wild type [19]: increased reactivity; IC50 [20]: ~300 nM; IC50 [21]: ~1000 nM; Increase of mid-point inhibitory concentration PF12 compared to PF11 [21]: three-fold; EC50 values on various strains, in words [22]: sub-nanomolar"
